Common to all, as to type: functional
Experiment [1] has as its system Mus musculus. The experiment can be described thus: Antiinflammatory activity against carrageenan-induced paw edema in C57BL/6 mouse assessed as inhibition of paw edema at 100 mg/kg, po administered 1 hr before carrageenan challenge measured 4 hrs after carrageenan challenge relative to control. In outline:
(§1)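 Male C57BL/6 mice dosed orally at 100 mg/kg as a suspension in 5% carboxymethylcellulose 1 h before challenge. 0.05 ml of 1% w/v carrageenan in 0.9% sterile saline injected subcutaneously into right hind paw plantar region under light anaesthesia. Paw volume by digital plethysmometry immediately and 4 h later. Percent inhibition ± SEM vs vehicle group; diclofenac sodium 100 mg/kg p.o. as standard.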
In general terms: The carrageenan paw model is a standard test of acute inflammation.

The subject of experiment [2] is Mus musculus. As to the kind of experiment: Antiinflammatory activity against carrageenan-induced paw edema in C57BL/6 mouse assessed as increase in paw volume at 100 mg/kg, po administered 1 hr before carrageenan challenge measured 4 hrs after carrageenan challenge relative to control. Summed up:
as §1

The test system of experiment [3] is Mus musculus. As to the kind of experiment: Analgesic activity in C57BL/6 mouse assessed as decrease in acetic acid-induced writhing at 100 mg/kg, po administered 1 hr before acetic acid challenge measured during 30 mins of acetic acid challenge relative to control. Also on record: scale not given: the % may be the effect or the level left. Summed up: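 Male C57BL/6 mice given 100 mg/kg orally (suspension in 5% carboxymethylcellulose) 1 h before i.p. injection of 0.25 ml 0.6% v/v acetic acid. Writhes counted over 30 min after injection. Percent inhibition calculated against mean writhing count of the control group; diclofenac sodium 100 mg/kg p.o. as standard.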
(An intraperitoneal irritant provokes the stretching counted in writhing tests.)

Structures are written as SMILES.

What is called inhibition in vivo is the relative decrease from the control value, in per cent.

Turning to `COc1ccc(NC(=O)CCc2nc(Cc3ccc(NC(C)=O)cc3)no2)cc1OC`, the inhibition in vivo at 100 mg/kg in the experiment on Mus musculus [1] was found to be 95.9%. The Activity in the experiment with Mus musculus [2] stood at 3%; with Mus musculus [3] it was 80.36%.

Regarding `CC(=O)Nc1ccc(Cc2noc(CCC(=O)Nc3ccccc3)n2)cc1`, the inhibition in vivo at 100 mg/kg in the experiment with Mus musculus [1] stood at 34.2%. The results for the Activity in the experiment with Mus musculus [2] and in the experiment on Mus musculus [3] were 48% and -13.1%, respectively.

Regarding `CC(=O)Nc1ccc(Cc2noc(CCC(=O)Nc3ccc(F)cc3F)n2)cc1`, the inhibition in vivo at 100 mg/kg in the experiment on Mus musculus [1] is 52%. The Activity with Mus musculus [2] was 34%; in the experiment with Mus musculus [3] it was -0.6%.

As to `COc1ccccc1NC(=O)CCc1nc(Cc2ccc(NC(C)=O)cc2)no1`, the inhibition in vivo at 100 mg/kg in the experiment on Mus musculus [1] was determined as 87.7%. Further, the Activity in the experiment with Mus musculus [2] stood at 9%; with Mus musculus [3], 73.81%.

For the compound `CC(=O)Nc1ccc(Cc2noc(CCC(=O)Nc3ccccc3F)n2)cc1`, the inhibition in vivo at 100 mg/kg in the experiment on Mus musculus [1] stood at 67.1%. The Activity in the experiment on Mus musculus [2] is on record as 24%; in the experiment on Mus musculus [3], -23.21%.

In the case of `CC(=O)Nc1ccc(Cc2noc(CCC(=O)Nc3cccc(C)c3)n2)cc1`, the inhibition in vivo at 100 mg/kg in the experiment with Mus musculus [1] came to 16.4%. Also, the values for the Activity in the experiment with Mus musculus [2] and with Mus musculus [3] were 61% and 67.26%, respectively.

On to `CC(=O)Nc1ccc(Cc2noc(CCC(=O)Nc3ccc(C(F)(F)F)cc3)n2)cc1`, for which the inhibition in vivo at 100 mg/kg in the experiment with Mus musculus [1] worked out at 37%. Also, the Activity is on record as 46% with Mus musculus [2] and 31.55% in the experiment with Mus musculus [3].

Turning to `COc1cccc(NC(=O)CCc2nc(Cc3ccc(NC(C)=O)cc3)no2)c1`, in the experiment on Mus musculus [1], the inhibition in vivo at 100 mg/kg is 35.6%. Moreover, the Activity is 47% in the experiment with Mus musculus [2] and -7.14% with Mus musculus [3].

With `CC(=O)Nc1ccc(Cc2noc(CCC(=O)Nc3ccc(F)cc3)n2)cc1`, the inhibition in vivo at 100 mg/kg in the experiment with Mus musculus [1] was 64.4%. Moreover, the Activity in the experiment on Mus musculus [2] is 26%; in the experiment on Mus musculus [3] it was 67.86%.

`O=C([O-])Cc1ccccc1Nc1c(Cl)cccc1Cl.[Na+]` [DICLOFENAC SODIUM]: the inhibition in vivo at 100 mg/kg in the experiment with Mus musculus [1] worked out at 50.7%. For the same compound, the Activity was 36% in the experiment with Mus musculus [2] and 77.38% in the experiment with Mus musculus [3].

As to `CC(=O)Nc1ccc(Cc2noc(CCC(=O)NCc3ccccc3)n2)cc1`, in the experiment with Mus musculus [1], the inhibition in vivo at 100 mg/kg amounted to 76.7%. The Activity in the experiment on Mus musculus [2] is given as 17%; in the experiment with Mus musculus [3], -0.6%.

As to `CC(=O)Nc1ccc(Cc2noc(CCC(=O)O)n2)cc1`, in the experiment with Mus musculus [1], the inhibition in vivo at 100 mg/kg stood at 75.3%. For the same compound, the Activity in the experiment on Mus musculus [2] stood at 18%; in the experiment with Mus musculus [3] it was 46.43%.

In the case of `CC(=O)Nc1ccc(Cc2noc(CCC(=O)Nc3cccnc3)n2)cc1`, the inhibition in vivo at 100 mg/kg with Mus musculus [1] was determined as 87.7%. Also, the Activity is given as 9% in the experiment on Mus musculus [2] and 80.95% in the experiment with Mus musculus [3].

In the case of `COc1ccc(NC(=O)CCc2nc(Cc3ccc(NC(C)=O)cc3)no2)cc1`, the inhibition in vivo at 100 mg/kg in the experiment with Mus musculus [1] is 49.3%. For the same compound, the Activity came out at 37% with Mus musculus [2] and 67.26% with Mus musculus [3].

In the case of `COc1ccc(NC(=O)CCc2nc(Cc3ccc(NC(C)=O)cc3)no2)cc1F`, in the experiment with Mus musculus [1], the inhibition in vivo at 100 mg/kg is 60.3%. The Activity in the experiment with Mus musculus [2] came out at 29%; in the experiment on Mus musculus [3] it was 36.9%.

Take `C#Cc1cccc(NC(=O)CCc2nc(Cc3ccc(NC(C)=O)cc3)no2)c1`: the inhibition in vivo at 100 mg/kg in the experiment with Mus musculus [1] was found to be 84.9%. Further, the Activity was found to be 11% with Mus musculus [2] and 61.31% with Mus musculus [3].
